From ChEMBL document CHEMBL1129463, “Discovery of 1,5-benzodiazepines with peripheral cholecystokinin (CCK-A) receptor agonist activity (II): Optimization of the C3 amino substituent” (J Med Chem, 1996)

Assays:
[1] = molecular target: T1, Gastrin/cholecystokinin type B receptor (Homo sapiens, UniProt P32239); assay: Compound was tested in vitro for its ability to displace [125I]Bolton-Hunter CCK-8 from membrane preparation isolated from CHO-KI cells stably transfected with cDNA of human Cholecystokinin type B receptor; assay type: cell membranes
T1 sequence (P32239 whole entry): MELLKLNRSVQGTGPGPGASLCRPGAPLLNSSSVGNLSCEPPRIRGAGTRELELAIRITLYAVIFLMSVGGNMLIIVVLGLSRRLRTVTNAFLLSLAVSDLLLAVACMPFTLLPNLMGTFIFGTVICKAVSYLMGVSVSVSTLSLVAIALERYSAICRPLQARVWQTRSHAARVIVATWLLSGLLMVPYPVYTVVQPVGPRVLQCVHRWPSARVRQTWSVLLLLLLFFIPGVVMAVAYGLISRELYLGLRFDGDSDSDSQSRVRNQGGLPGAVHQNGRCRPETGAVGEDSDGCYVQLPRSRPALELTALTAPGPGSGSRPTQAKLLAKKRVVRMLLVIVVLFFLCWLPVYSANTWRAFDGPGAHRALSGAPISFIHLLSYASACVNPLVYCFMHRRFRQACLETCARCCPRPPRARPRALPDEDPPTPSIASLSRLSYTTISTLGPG

[2] = molecular target: T2, Cholecystokinin receptor type A (Homo sapiens, UniProt P32238); assay: Compound was tested in vitro for its ability to displace [125I]Bolton-Hunter CCK-8 from membrane preparation isolated from CHO-KI cells stably transfected with cDNA of human Cholecystokinin type A receptor; assay type: cell membranes
T2 sequence (P32238 whole entry): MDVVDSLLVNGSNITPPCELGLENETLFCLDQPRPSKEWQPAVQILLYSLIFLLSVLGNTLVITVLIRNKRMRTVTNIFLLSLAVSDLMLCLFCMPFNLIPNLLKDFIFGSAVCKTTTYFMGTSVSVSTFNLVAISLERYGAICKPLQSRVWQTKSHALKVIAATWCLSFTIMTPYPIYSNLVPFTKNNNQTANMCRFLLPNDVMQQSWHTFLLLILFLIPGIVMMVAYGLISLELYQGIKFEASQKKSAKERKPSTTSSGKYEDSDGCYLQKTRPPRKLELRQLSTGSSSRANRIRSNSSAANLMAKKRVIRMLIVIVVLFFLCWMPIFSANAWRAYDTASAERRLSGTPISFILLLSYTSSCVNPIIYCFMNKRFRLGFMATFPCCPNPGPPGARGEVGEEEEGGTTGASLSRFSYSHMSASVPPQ

Cavia porcellus [3] = species: Cavia porcellus; assay: Maximum contractile response at 30 uM, normalized to CCK-8 (1 uM); assay type: functional
Cavia porcellus [4] = species: Cavia porcellus; assay: In-vitro potency on the isolated guinea pig gallbladder; assay type: functional
Cavia porcellus [5] = species: Cavia porcellus; assay: In vitro Functional activity on the isolated guinea pig gallbladder following incubation at 1 micro M percent contraction normalized to that for CCK-8
How it was run: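 Contraction is expressed as percent of the CCK-8 (1 μM) response. Non-contracting compounds were tested for antagonism against a CCK-8 curve (10⁻¹¹ to 10⁻⁶ M).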

Cavia porcellus [6] = species: Cavia porcellus; assay: In vitro functional activity on the isolated guinea pig gallbladder; set-up: concentration or dose not given beside the values
Mus musculus [7] = assay: Compound was tested in vivo for its activity in mouse gallbladder emptying assay at dose of 1 umol/kg po; assay type: functional
Mus musculus [8] = assay: Compound was tested in vivo for Percent Maximal response in mouse gallbladder emptying assay at dose of 1 umol/kg po; assay type: functional
Rattus norvegicus [9] = assay: Compound was tested in vivo for its Percent Maximal anorectic potency in rats at dose of 0.1 umol/kg ip; assay type: functional
Rattus norvegicus [10] = assay: Compound was tested in vivo for its Percent Maximal anorectic potency in rats at dose of 1 umol/kg po; assay type: functional
Mus musculus [11] = assay: Compound was tested in vivo for its activity in mouse gallbladder emptying assay at dose of 0.1 umol/kg ip; assay type: functional
Rattus norvegicus [12] = assay: Compound was tested in vivo for its anorectic potency in rats at dose of 0.5 umol/kg ip
Mus musculus [13] = assay: Compound was tested in vivo Percent Maximal response activity in mouse gallbladder emptying assay at dose of 1 nmol/kg ip

**Q.** How did the IC50 [1] turn out when `CC(C)N(C(=O)CN1C(=O)C(NC(=O)Nc2cccc(C(=O)O)c2)C(=O)N(c2ccccc2)c2ccccc21)c1ccccc1` (stereo not drawn) was run?
**A.** 10 nM

**Q.** And the IC50 [2]?
**A.** 126 nM

**Q.** And the Max (Cavia porcellus [3])?
**A.** 102%

**Q.** And the EC50 (Cavia porcellus [4])?
**A.** 39.8 nM

**Q.** And the Activity (Cavia porcellus [5])?
**A.** 95%

**Q.** And the Activity (Cavia porcellus [6])?
**A.** 100%

**Q.** What about the ED50 (Mus musculus [7]) of the same molecule?
**A.** 0.055 µmol/kg

**Q.** And the Max (Mus musculus [8])?
**A.** 77%

**Q.** What about the Max (Rattus norvegicus [9]) of the same molecule?
**A.** 87%

**Q.** And the Max (Rattus norvegicus [10])?
**A.** 58%

**Q.** What about the ED50 (Mus musculus [11]) of the same molecule?
**A.** 0.0071 µmol/kg

**Q.** What about the ED50 (Rattus norvegicus [12]) of the same molecule?
**A.** 0.06 µmol/kg

**Q.** And the Max (Mus musculus [13])?
**A.** 73%
